Experimental data taken from ChEMBL document CHEMBL1156084, “Synthesis and structure-activity relationships of pyrazolodiazepine derivatives as human P2X7 receptor antagonists” (Bioorg Med Chem Lett, 2009).

Assays:
Format in all cases: functional, cell-based
[1] = molecular target: T1, P2X purinoceptor 7 (Homo sapiens) (UniProt Q99572); experiment: Antagonist activity at human P2X7 receptor expressed in HEK293 cells assessed as inhibition of BzATP-induced fluorescent ethidium accumulation; details: concentration not given here
T1 sequence (whole entry): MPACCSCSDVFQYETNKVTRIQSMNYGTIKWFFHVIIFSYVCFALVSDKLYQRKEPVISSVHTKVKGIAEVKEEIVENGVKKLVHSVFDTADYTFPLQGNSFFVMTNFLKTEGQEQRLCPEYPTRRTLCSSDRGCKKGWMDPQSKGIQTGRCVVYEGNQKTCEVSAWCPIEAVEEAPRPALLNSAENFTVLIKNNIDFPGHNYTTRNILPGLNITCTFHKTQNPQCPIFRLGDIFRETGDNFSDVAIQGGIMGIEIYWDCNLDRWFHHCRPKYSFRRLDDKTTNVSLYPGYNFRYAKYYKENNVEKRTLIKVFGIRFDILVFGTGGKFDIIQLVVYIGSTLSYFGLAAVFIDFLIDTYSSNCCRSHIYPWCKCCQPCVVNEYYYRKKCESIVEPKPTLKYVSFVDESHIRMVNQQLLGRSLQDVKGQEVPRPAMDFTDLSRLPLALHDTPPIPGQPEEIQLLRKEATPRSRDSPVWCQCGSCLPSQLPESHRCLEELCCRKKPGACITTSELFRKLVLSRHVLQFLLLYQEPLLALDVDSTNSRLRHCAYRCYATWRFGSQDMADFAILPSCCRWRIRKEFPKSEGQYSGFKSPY
In short: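 Adherent HEK293 cells stably transfected with human P2X7 cDNA, resuspended at 2.5×10^6 cells/mL in HEPES buffer (mM: ethidium bromide 0.1, EDTA 1, glucose 5, HEPES 20, KCl 140; pH 7.4). Cells added to compound wells, then BzATP, and incubated 120 min at 37 °C. Ethidium uptake read by fluorescence (ex 530/20, em 590/20). IC50 is the mean from dose–response curves of at least three experiments.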

P2X purinoceptor 7 = molecular target: T2, P2X purinoceptor 7 (Homo sapiens, UniProt Q99572); experiment: Antagonist activity at human P2X7 receptor expressed in HEK293 cells assessed as inhibition of BzATP-induced fluorescent ethidium accumulation […]
T2 sequence (Q99572 whole entry): T1 sequence (whole entry)
In short: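 Human P2X7-expressing HEK293 cells at 2.5×10^6 cells/mL in pH 7.4 HEPES/KCl/EDTA/glucose buffer containing 0.1 mM ethidium bromide. Compound tested at 10 μM, then BzATP added, and cells held 120 min at 37 °C. Ethidium accumulation measured by fluorescence (ex 530/20, em 590/20) and expressed as % inhibition, mean ± SD of three repeats.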

[2] = molecular target: T1, P2X purinoceptor 7 (Homo sapiens); experiment: Antagonist activity at P2X7 receptor in IFN-gamma/LPS-differentiated human THP1 cells assessed as inhibition of BzATP-induced IL1-beta release at 10 uM treated 30 mins prior to BzATP addition by ELISA; details: THP-1
In short: (§1)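 THP-1 cells differentiated and primed 3 h with 25 ng/mL LPS plus 10 ng/ml IFNγ. Compound added 30 min before stimulation with 1 mM BzATP for 30 min. Supernatants cleared by centrifugation (1000 rpm, 5 min), and mature human IL-1β quantified by ELISA.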

[3] = molecular target: T1, P2X purinoceptor 7 (Homo sapiens); experiment: Antagonist activity at P2X7 receptor in IFN-gamma/LPS-differentiated human THP1 cells assessed as inhibition of BzATP-induced IL1-beta release treated 30 mins prior to BzATP addition by ELISA; details: THP-1; in short: as §1

Row | Structure (SMILES) | inhibition [1] | IC50 (P2X purinoceptor 7) | inhibition [2] | Activity [3]
1 | Cn1cc(CN2C[C@H](COC(=O)c3cn(C)c4ccccc34)NC(=O)c3nn(CCc4ccccc4)cc32)c2ccccc21 | 68% | 1070 nM | 65% | 
2 | O=C1N[C@@H](Cc2ccccc2)CN(C(=O)C2CC2)c2cn(CCC3CCNCC3)nc21 | 13% |  |  | 
3 | Cc1ccc(CN2C[C@H](COC(=O)c3cn(C)c4ccccc34)NC(=O)c3nn(CCc4ccccc4)cc32)cc1 | 87% | 520 nM | 38% | 
4 | Cn1cc(C(=O)OC[C@H]2CN(Cc3ccccc3)c3cn(CCc4ccccc4)nc3C(=O)N2)c2ccccc21 | 94% | 310 nM | 105% | Dose-dependent effect
5 | O=C1N[C@@H](COC(=O)c2cccc3cnccc23)CN(Cc2ccc(Br)cc2)c2cn(CCc3ccccc3)nc21 | 38% |  |  | 
6 | CN([C@@H](Cc1ccc(OS(=O)(=O)c2cccc3cnccc23)cc1)C(=O)N1CCN(c2ccccc2)CC1)S(=O)(=O)c1cccc2cnccc12 |  | 110 nM | 103% | 
7 | Cc1cccc(CN2C[C@H](COC(=O)c3cn(C)c4ccccc34)NC(=O)c3nn(CCc4ccccc4)cc32)c1 | 46% |  |  | 
8 | Cn1cc(CN2CCC(CCn3cc4c(n3)C(=O)N[C@@H](Cc3ccccc3)CN4C(=O)C3CC3)CC2)c2ccccc21 | 39% |  |  | 
9 | Cc1cc(O)ccc1CN1C[C@H](COC(=O)c2cn(C)c3ccccc23)NC(=O)c2nn(CCc3ccccc3)cc21 | 88% | 180 nM | 37% | 
10 | Cn1cc(C(=O)OC[C@H]2CN(Cc3ccc(Br)cc3)c3cn(CCc4ccccc4)nc3C(=O)N2)c2ccccc21 | 88% | 850 nM | 50% | 
11 | Cn1cc(C(=O)OC[C@H]2CN(Cc3ccc(Cl)cc3)c3cn(CCc4ccccc4)nc3C(=O)N2)c2ccccc21 | 94% | 250 nM | 55% | 
12 | O=C1N[C@@H](COC(=O)c2cccc3cnccc23)CN(Cc2ccc(F)cc2)c2cn(CCc3ccccc3)nc21 | 75% | 1280 nM | 65% | 
13 | O=C(OC[C@H]1CNc2cn(CCc3ccccc3)nc2C(=O)N1)c1ccccc1 | 33% |  |  | 
14 | Cn1cc(C(=O)OCC2CN(Cc3cccc4ccccc34)c3cn(CCc4ccccc4)nc3C(=O)N2)c2ccccc21 (single isomer, unassigned) | 48% |  |  | 
15 | O=C1N[C@@H](Cc2ccccc2)CN(C(=O)C2CC2)c2cn(CCC3CCN(Cc4cccc5ncccc45)CC3)nc21 | 24% |  |  | 
16 | O=C1N[C@@H](COC(=O)c2cccc3ccccc23)CN(Cc2ccccc2)c2cn(CCc3ccccc3)nc21 | 44% |  |  | 

Row | Structure (SMILES) | inhibition [1] | IC50 (P2X purinoceptor 7) | inhibition [2] | Activity [3]
17 | O=C1N[C@@H](COC(=O)c2cccc3cnccc23)CNc2cn(CCc3ccccc3)nc21 | 71% | 790 nM | 44% | 
18 | Cn1cc(CN2C[C@H](COC(=O)c3cccc4cnccc34)NC(=O)c3nn(CCc4ccccc4)cc32)c2ccccc21 | 33% |  |  | 
19 | Cn1cc(C(=O)OC[C@H]2CNc3cn(CCc4ccccc4)nc3C(=O)N2)c2ccccc21 | 43% |  |  | 
20 | COc1ccc(CN2C[C@H](COC(=O)c3cn(C)c4ccccc34)NC(=O)c3nn(CCc4ccccc4)cc32)cc1 | 29% |  |  | 
21 | Cn1cc(C(=O)OC[C@H]2CN(Cc3ccc(F)cc3)c3cn(CCc4ccccc4)nc3C(=O)N2)c2ccccc21 | 39% |  |  | 
22 | Cc1cccc(CN2C[C@H](COC(=O)c3cccc4cnccc34)NC(=O)c3nn(CCc4ccccc4)cc32)c1 | 42% |  |  | 
23 | Cc1cc(O)ccc1CN1C[C@@H](COC(=O)c2cn(C)c3ccccc23)NC(=O)c2nn(CCc3ccccc3)cc21 | 30% |  |  | 
24 | Cc1cc(CN2C[C@H](COC(=O)c3cccc4cnccc34)NC(=O)c3nn(CCc4ccccc4)cc32)ccc1O | 84% | 740 nM | 51% | 
25 | CC(C)(C)OC(=O)N1CCC(CCn2cc3c(n2)C(=O)N[C@@H](Cc2ccccc2)CN3C(=O)C2CC2)CC1 | 61% | 13000 nM |  | 
26 | O=C1N[C@@H](Cc2ccccc2)CN(C(=O)C2CC2)c2cn(CCC3CCN(Cc4cccc5cnccc45)CC3)nc21 | 27% |  |  | 
27 | Cn1cc(C(=O)OC[C@H]2CN(Cc3ccc([N+](=O)[O-])cc3)c3cn(CCc4ccccc4)nc3C(=O)N2)c2ccccc21 | 65% | 1420 nM | 41% | 
28 | Cn1cc(C(=O)OC[C@H]2CN(Cc3cccc(F)c3)c3cn(CCc4ccccc4)nc3C(=O)N2)c2ccccc21 | 45% |  |  | 
29 | CC(C)(C)OC(=O)N1CCC(CCn2cc3c(n2)C(=O)N[C@H](Cc2ccccc2)CN3C(=O)C2CC2)CC1 | 70% | 4310 nM |  | 
30 | O=C1N[C@@H](COC(=O)c2cccc3ccccc23)CNc2cn(CCc3ccccc3)nc21 | 46% |  |  | 
31 | Cc1ccc(CN2C[C@H](COC(=O)c3cccc4cnccc34)NC(=O)c3nn(CCc4ccccc4)cc32)cc1 | 69% | 1180 nM | 48% | 
32 | O=C1N[C@@H](COC(=O)c2cccc3cnccc23)CN(Cc2ccccc2)c2cn(CCc3ccccc3)nc21 | 68% | 1450 nM | 42% | 
